This is an account of results in ChEMBL document CHEMBL4371033, “Highly Potent and Selective Plasmin Inhibitors Based on the Sunflower Trypsin Inhibitor-1 Scaffold Attenuate Fibrinolysis in Plasma” (J Med Chem, 2019).

Residues, ends and D or L forms follow the SMILES beside them.

One assay deals with T1, Serine protease 1 (Bos taurus, UniProt P00760).
T1 sequence (P00760 whole entry): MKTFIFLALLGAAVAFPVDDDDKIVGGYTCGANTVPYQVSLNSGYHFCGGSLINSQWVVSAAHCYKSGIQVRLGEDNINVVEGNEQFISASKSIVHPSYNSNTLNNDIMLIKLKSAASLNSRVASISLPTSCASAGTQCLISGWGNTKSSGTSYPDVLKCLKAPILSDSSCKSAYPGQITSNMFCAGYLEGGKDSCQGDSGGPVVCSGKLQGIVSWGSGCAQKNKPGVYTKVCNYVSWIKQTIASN
The assay is described as follows: Inhibition of bovine cationic trypsin using Bz-FVR-pNA as substrate after 30 mins.

For assay [1], the target named is T2, Plasminogen (Homo sapiens, UniProt P00747). The assay is described as follows: Inhibition of human plasmin using Ac-RM(O2)YR-pNA as substrate after 30 mins.
The next assay has as its target T3, Cathepsin G (Homo sapiens, UniProt P08311).
T3 sequence (P08311 whole entry): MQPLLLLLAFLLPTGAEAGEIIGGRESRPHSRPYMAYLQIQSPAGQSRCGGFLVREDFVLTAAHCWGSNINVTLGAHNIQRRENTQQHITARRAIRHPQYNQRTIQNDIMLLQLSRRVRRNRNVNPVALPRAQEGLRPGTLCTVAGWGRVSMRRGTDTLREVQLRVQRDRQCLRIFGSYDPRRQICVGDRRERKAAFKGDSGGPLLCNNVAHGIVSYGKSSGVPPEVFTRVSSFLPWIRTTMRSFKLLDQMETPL
The assay can be described thus: Inhibition of human cathepsin G using Suc-AAPF-MCA as substrate after 30 mins.

Another assay addresses Coagulation factor IX (Homo sapiens, UniProt P00740). The assay can be described thus: Inhibition of activated beta-factor 9 (unknown origin) using Boc-QGR-MCA as substrate after 30 mins relative to untreated control.
For another assay, the target named is Coagulation factor X (Homo sapiens, UniProt P00742). The assay is described as follows: Inhibition of activated factor 10 (unknown origin) using Ac-QRSR-pNA as substrate after 30 mins relative to untreated control.
In another assay the target is T4, Coagulation factor XII (Homo sapiens, UniProt P00748).
T4 sequence (P00748 whole entry): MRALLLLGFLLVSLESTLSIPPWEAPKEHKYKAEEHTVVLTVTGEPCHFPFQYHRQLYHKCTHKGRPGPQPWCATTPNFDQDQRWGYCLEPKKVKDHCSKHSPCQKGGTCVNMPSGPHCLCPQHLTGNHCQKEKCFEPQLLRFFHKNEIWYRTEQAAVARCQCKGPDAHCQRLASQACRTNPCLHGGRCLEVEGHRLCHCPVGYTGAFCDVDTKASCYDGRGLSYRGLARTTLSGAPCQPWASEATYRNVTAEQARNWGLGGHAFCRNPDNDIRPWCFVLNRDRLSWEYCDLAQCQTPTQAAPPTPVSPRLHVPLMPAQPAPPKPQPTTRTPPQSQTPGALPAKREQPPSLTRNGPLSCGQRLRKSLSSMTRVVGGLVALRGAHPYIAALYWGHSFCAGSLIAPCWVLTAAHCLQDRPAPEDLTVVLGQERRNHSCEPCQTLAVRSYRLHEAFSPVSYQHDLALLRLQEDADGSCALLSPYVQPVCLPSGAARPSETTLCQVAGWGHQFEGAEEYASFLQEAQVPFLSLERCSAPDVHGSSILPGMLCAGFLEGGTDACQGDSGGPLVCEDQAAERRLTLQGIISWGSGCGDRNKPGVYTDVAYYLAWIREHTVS
The assay is described as follows: Inhibition of activated beta-factor 12 (unknown origin) using Ac-QRFR-pNA as substrate after 30 mins relative to untreated control.

Another assay concerns the target Prothrombin (Homo sapiens, UniProt P00734). The assay can be described thus: Inhibition of human thrombin using Ac-ATPR-pNA as substrate after 30 mins relative to untreated control.
The target of assay [2] is Tissue-type plasminogen activator (Homo sapiens, UniProt P00750). The assay can be described thus: Inhibition of tPA (unknown origin) using Z-Pyr-Gly-Arg-MCA as substrate after 30 mins relative to untreated control.
Assay [3] has as its target Urokinase-type plasminogen activator (Homo sapiens, UniProt P00749). The assay can be described thus: Inhibition of uPA (unknown origin) using Z-Pyr-Gly-Arg-MCA as substrate after 30 mins relative to untreated control.
The target of another assay is Coagulation factor XI (Homo sapiens, UniProt P03951). The assay can be described thus: Inhibition of activated beta-factor 11 (unknown origin) using Bz-FVRpNA as substrate after 30 mins relative to untreated control.
A further assay has as its target Plasma kallikrein (Homo sapiens, UniProt P03952). The assay can be described thus: Inhibition of plasma KLK (unknown origin) using Ac-NLTR-pNA as substrate after 30 mins relative to untreated control.
The target in assay [4] is T2, Plasminogen. The assay is described as follows: Inhibition of human plasmin assessed as dissociation rate constant using Ac-RM(O2)YR-pNA as substrate after 30 mins. A digest of the protocol: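 koff from the Baici and Gyger-Marazzi method: the lag phase before steady-state hydrolysis was compared between protease/inhibitor preincubated and substrate plus inhibitor added together. Human plasmin in 100 mM Tris pH 8.0, 100 mM NaCl, 0.005% Triton X-100, pNA substrate read at 405 nm.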

Assay [5] deals with T2, Plasminogen. The assay is described as follows: Inhibition of human plasmin assessed as association rate constant using Ac-RM(O2)YR-pNA as substrate after 30 mins.
The target of assay [6] is T2, Plasminogen. The assay can be described thus: Inhibition of plasmin in human plasma assessed as reduction in tPA and thrombin-induced fibrinolysis at 200 nM by fibrin light scattering analysis relative to control. It is filed as cell-free. A digest of the protocol:
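Pooled citrated human plasma with inhibitor in Tris-HCl pH 7.4, 150 mM NaCl, 30 mM CaCl2, plasma 1:5 final. Clotting and lysis started with tPA (1.5 nM) and thrombin (2.5 nM). Fibrin formation and lysis followed by light scattering at 405 nm over 1 h. Mean of three independent experiments, each with 12 technical replicates.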

Assay [7] is filed under the species Homo sapiens. The assay is described as follows: Selectivity index, ratio of IC50 for inhibition of activated beta-factor 9 (unknown origin) to IC50 for Inhibition of human plasmin.
The species entered for assay [8] is Homo sapiens. The assay is described as follows: Selectivity index, ratio of IC50 for inhibition of activated factor 10 (unknown origin) to IC50 for Inhibition of human plasmin.
The species entered for assay [9] is Homo sapiens. The assay can be described thus: Selectivity index, ratio of IC50 for inhibition of activated beta-factor 12 (unknown origin) to IC50 for Inhibition of human plasmin.
The species named for assay [10] is Homo sapiens. The assay can be described thus: Selectivity index, ratio of IC50 for inhibition of human thrombin to IC50 for Inhibition of human plasmin.
Assay [11] is filed under the species Homo sapiens. The assay can be described thus: Selectivity index, ratio of IC50 for inhibition of tPA (unknown origin) to IC50 for Inhibition of human plasmin.
For assay [12], the species on record is Homo sapiens. The assay can be described thus: Selectivity index, ratio of IC50 for inhibition of uPA (unknown origin) to IC50 for Inhibition of human plasmin.
Assay [13] is filed under the species Homo sapiens. The assay is described as follows: Selectivity index, ratio of IC50 for inhibition of activated beta-factor 11 (unknown origin) to IC50 for Inhibition of human plasmin.
For assay [14], the species on record is Homo sapiens. The assay can be described thus: Selectivity index, ratio of IC50 for inhibition of plasma KLK (unknown origin) to IC50 for Inhibition of human plasmin.
The species named for assay [15] is Homo sapiens. The assay can be described thus: Selectivity index, ratio of IC50 for inhibition of matriptase (unknown origin) to IC50 for Inhibition of human plasmin.

T2 sequence (P00747 97-580 limits assumed): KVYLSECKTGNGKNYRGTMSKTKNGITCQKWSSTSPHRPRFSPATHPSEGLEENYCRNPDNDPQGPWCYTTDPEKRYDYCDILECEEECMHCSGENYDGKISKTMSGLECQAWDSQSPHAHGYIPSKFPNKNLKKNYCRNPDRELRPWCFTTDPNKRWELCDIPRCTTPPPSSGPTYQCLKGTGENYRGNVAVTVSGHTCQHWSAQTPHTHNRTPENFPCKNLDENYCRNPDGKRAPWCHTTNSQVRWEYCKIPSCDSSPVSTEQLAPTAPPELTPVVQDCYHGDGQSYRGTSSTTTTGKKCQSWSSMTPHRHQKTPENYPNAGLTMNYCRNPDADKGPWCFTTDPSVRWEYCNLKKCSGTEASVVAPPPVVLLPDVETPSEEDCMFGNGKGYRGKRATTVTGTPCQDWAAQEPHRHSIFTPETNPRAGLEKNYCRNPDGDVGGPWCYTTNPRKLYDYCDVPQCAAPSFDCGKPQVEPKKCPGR
T2 sequence (P00747 581-810 limits assumed): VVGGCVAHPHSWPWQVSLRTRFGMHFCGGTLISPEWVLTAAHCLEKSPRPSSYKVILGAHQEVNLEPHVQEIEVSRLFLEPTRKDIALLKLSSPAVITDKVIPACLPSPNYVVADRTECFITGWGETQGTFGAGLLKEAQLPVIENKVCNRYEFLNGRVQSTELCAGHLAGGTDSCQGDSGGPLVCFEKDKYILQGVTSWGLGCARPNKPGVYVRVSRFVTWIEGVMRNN
Plasma kallikrein, sequence (P03952 20-390 limits assumed): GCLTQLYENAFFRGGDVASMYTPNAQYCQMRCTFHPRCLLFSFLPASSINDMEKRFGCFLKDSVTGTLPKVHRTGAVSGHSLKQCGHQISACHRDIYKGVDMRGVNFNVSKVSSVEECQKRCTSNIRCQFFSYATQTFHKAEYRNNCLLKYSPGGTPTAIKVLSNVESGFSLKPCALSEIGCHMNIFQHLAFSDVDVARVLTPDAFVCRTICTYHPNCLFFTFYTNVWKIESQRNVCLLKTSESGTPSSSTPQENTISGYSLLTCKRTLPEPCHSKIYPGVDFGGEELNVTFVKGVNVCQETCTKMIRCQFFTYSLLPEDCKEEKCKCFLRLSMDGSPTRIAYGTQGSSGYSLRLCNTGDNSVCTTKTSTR
Plasma kallikrein, sequence (P03952 391-638 limits assumed): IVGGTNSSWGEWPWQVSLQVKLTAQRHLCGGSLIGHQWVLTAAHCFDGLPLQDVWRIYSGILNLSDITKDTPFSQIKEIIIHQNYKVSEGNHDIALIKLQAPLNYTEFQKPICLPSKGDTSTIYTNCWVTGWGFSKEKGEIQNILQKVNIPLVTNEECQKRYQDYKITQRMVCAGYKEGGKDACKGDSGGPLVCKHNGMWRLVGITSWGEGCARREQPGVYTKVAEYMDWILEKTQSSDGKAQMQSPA
Coagulation factor X, sequence (P00742 41-179 limits assumed): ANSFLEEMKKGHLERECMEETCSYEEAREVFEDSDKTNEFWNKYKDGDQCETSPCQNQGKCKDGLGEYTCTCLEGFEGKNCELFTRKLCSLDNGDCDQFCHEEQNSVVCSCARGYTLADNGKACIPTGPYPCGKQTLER
Coagulation factor X, sequence (P00742 235-488 limits assumed): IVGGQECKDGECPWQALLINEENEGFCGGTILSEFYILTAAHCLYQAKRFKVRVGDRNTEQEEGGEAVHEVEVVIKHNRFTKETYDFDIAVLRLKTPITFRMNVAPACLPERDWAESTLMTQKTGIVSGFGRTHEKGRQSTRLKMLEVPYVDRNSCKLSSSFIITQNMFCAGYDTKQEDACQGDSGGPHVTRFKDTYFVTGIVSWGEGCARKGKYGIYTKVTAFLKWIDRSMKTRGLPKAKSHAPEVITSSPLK
Tissue-type plasminogen activator, sequence (P00750 whole entry): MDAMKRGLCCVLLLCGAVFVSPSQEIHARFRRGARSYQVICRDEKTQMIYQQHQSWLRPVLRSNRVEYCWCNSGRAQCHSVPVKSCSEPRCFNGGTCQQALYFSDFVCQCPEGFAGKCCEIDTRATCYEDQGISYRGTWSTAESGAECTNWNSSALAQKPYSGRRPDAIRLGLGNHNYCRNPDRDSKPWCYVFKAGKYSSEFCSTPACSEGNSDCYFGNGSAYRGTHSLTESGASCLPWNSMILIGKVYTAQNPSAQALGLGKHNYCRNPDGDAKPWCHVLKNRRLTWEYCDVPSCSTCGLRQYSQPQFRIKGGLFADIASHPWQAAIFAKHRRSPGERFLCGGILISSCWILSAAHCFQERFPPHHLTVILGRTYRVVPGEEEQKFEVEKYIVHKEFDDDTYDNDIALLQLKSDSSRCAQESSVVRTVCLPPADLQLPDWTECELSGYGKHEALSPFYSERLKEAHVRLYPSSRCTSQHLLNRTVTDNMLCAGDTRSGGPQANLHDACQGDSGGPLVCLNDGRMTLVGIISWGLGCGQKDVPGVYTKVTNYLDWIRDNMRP
Coagulation factor IX, sequence (P00740 47-191 limits assumed): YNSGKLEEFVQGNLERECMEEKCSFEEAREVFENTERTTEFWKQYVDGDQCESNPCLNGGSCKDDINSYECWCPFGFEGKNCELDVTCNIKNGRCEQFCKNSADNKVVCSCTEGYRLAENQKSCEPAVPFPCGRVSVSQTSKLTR
Coagulation factor IX, sequence (P00740 227-461 limits assumed): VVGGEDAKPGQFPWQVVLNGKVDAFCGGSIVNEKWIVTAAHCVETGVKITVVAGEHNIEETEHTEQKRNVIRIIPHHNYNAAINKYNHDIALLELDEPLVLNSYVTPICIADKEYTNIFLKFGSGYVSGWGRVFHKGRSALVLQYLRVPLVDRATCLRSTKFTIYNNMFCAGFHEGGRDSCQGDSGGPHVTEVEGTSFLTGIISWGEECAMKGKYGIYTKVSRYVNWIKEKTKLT
Coagulation factor XI, sequence (P03951 19-387 limits assumed): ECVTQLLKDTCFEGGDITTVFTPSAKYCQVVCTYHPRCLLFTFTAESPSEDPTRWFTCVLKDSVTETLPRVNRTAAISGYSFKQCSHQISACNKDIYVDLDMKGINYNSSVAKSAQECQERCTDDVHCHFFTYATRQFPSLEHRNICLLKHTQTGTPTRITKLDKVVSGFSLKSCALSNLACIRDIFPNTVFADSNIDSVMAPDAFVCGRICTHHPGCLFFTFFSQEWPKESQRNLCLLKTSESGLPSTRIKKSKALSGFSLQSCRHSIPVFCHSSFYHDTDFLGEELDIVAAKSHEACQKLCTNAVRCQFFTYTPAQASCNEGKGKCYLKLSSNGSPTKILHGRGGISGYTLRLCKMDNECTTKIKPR
Coagulation factor XI, sequence (P03951 388-625 limits assumed): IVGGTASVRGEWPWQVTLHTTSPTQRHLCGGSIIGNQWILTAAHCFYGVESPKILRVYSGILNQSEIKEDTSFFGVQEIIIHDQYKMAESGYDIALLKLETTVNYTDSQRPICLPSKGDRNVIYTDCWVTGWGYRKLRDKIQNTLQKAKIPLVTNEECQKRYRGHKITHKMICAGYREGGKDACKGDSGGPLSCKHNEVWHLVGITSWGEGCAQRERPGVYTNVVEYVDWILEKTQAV

For `CC[C@H](C)[C@@H]1NC(=O)[C@@H]2CCCN2C(=O)[C@@H]2CCCN2C(=O)[C@H](CCCCN)NC(=O)[C@H](CO)NC(=O)[C@H](CCCCN)NC(=O)[C@H](Cc2ccc(O)cc2)NC(=O)[C@@H]2CSSC[C@H](NC1=O)C(=O)N[C@@H](Cc1ccccc1)C(=O)N1CCC[C@H]1C(=O)N[C@@H](CC(=O)O)C(=O)NCC(=O)N[C@@H](CCCNC(=N)N)C(=O)N2` (HELM PEPTIDE1{C.F.P.D.G.R.C.Y.K.S.K.P.P.I}$PEPTIDE1,PEPTIDE1,1:R3-7:R3|PEPTIDE1,PEPTIDE1,1:R1-14:R2$$$V2.0), the Ki on Serine protease 1 was 0.16 µM; on Plasminogen [1], 51 pM; at Cathepsin G, 29 µM; on Coagulation factor IX, more than 50 µM; at Coagulation factor X, more than 50 µM; at Coagulation factor XII, more than 50 µM. The Ki (at Prothrombin; in [2]; in [3]; at Coagulation factor XI; on Plasma kallikrein) was more than 50 µM in each case. Besides, the K stood at 9.9 ×10⁻⁴ /s on Plasminogen [4] and 1.9 ×10⁷ /M/s on Plasminogen [5]. The inhibition at Plasminogen [6] turned out to be 90%. Also, the Ratio IC50 in the assay listed under Homo sapiens [7], in the assay listed under Homo sapiens [8], in the assay listed under Homo sapiens [9], in the assay filed under Homo sapiens [10], in the assay filed under Homo sapiens [11] and in the assay listed under Homo sapiens [12] was more than 1e+06 in each case. For the same molecule, the Ratio IC50 in the assay listed under Homo sapiens [13], in the assay listed under Homo sapiens [14] and in the assay listed under Homo sapiens [15] was more than 1e+06 throughout.
